# Test results published in publication PMC7318068 (ACS Central Science, 2020).
# Legend:
# MDA-MB-468 cells [1] = test: Cell viability assay for combinatorial effect of AZ-82 and MK-FNE or MK-2206; type: cell-based; conditions: 72 hours
# Halo-Akt3(wt) = Halo-Akt3(wt) (Homo sapiens, UniProt Q9Y243); type: cell-based; conditions: 5 μM
# Halo-Akt3(C119S) = Halo-Akt3(C119S) (Homo sapiens, UniProt Q9Y243, C119S); type: cell-based; conditions: 5 μM, 48 h, then withdrawal
# Summary of the method: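 HEK293T cells co-expressing the AktAR ratiometric-FRET reporter and Halo-Akt3(C119S) were exposed to test compound (5 μM) or DMSO for 24–48 h. They were then rinsed twice and recovered in drug-free media for 24 h. Akt kinase activity was imaged live by confocal ratiometric FRET with 458 nm argon-laser excitation at set times.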
# [2] = test system: Akt3(T305)-phosphorylation; test: Halo-Akt3 phospho-T305 levels by western blot and ELISA; type: cell-based; conditions: saturating doses
# [3] = test system: T47D and T47D MK-2206-resistant cells; test: Cell viability of T47D; type: cell-based; conditions: 72 h
# MDA-MB-468 xenografts = test: Drug efficacy test in MDA-MB-468 xenograft mouse model; type: in vivo, athymic nude mice; conditions: 200 mg/kg PO twice weekly
# Summary of the method: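 Polyclonal MDA-MB-468 cells were injected into both flanks of female nude mice. From day 7, test compound (200 mg/kg) or vehicle DMSO was given by oral gavage twice weekly, 5 mice per group. Tumor volume was normalized to time zero and plotted against time. Growth rate was the linear-regression slope; groups were compared by two-tailed unpaired t-test.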
# MDA-MB-468 cells [4] = test: Drug effect persistence assay; type: cell-based; conditions: EC60 concentration 48 h, then 24 h recovery
# Akt1, Akt2, Akt3 = conditions: cited from earlier work
# Sequence of Halo-Akt3(wt) (Q9Y243 whole entry): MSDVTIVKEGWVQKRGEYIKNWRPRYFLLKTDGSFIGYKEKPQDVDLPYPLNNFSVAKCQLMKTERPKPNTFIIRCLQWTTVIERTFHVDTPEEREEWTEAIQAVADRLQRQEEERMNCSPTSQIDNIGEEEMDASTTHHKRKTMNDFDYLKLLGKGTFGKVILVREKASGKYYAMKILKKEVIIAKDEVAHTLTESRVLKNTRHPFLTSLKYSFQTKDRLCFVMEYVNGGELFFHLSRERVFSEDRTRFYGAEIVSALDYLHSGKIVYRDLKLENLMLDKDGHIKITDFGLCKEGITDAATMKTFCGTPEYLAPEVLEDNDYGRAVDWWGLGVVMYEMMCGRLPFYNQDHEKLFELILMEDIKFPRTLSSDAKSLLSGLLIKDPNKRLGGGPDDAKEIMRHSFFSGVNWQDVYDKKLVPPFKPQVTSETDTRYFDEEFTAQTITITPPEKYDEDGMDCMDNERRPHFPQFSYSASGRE
# Sequence of Halo-Akt3(C119S) (Q9Y243 whole entry C119S): as the sequence (Q9Y243 whole entry) above, with C119S counted along it
structure (smiles),measurement,setting,value
CCCc1cc(C(=O)N[C@H](Cc2ccc(-c3cccc(OC(F)(F)F)c3)nc2)C(=O)N[C@@H]2CCNC2)sc1C [AZ82],effect on proliferation inhibition by MK-FNE or MK-2206,MDA-MB-468 cells [1],"selectively promoted resistance to MK-FNE, but not MK-2206"
NC1(c2ccc(-c3nc4ccn5c(=O)[nH]nc5c4cc3-c3ccccc3)cc2)CCC1 [MK-2206],ratiometric-FRET signal (Akt activity) under treatment,"Halo-Akt3(wt); 24 h, vs DMSO",suppressed the ratiometric-FRET signal
same,Akt3(wt) activity after 24 h withdrawal in drug-free media,"Halo-Akt3(wt); 48 h, then withdrawal",kinase activity was restored
same,Akt3(C119S) activity after 24 h withdrawal in drug-free media,Halo-Akt3(C119S),recovery to normal activity levels
same,Akt3(T305)-phosphorylation,[2],fully suppressed
same,Fold increase in resistance = EC50(MK-res)/EC50(wt),[3],5 fold
same,tumor-growth suppression overall,MDA-MB-468 xenografts; vs DMSO,14%
same,"slope (m) of fold change in tumor size vs day, linear regression",MDA-MB-468 xenografts; DMSO 0.0638 ± 0.0032,0.0547 ± 0.0018
same,blood glucose levels,"MDA-MB-468 xenografts; Day 21, 4 days after termination of dosing",elevated relative to MK-FNE-treated mice
same,regrowth after compound withdrawal,MDA-MB-468 cells [4],statistically significant regrowth was observed
same,higher affinity for Akt1 than Akt3,"Akt1, Akt2, Akt3",~100 fold
same,preference of Akt2 over Akt3 for binding,"Akt1, Akt2, Akt3",around 10 fold
